The results in this text go back to paper PMC6583925 (Journal of medicinal chemistry, 2019).

Structures are written as SMILES. “Also recorded” adds a separate entry of the source.

One experiment deals with T1, ABHD12 (Mus musculus, UniProt Q99LR1).
T1 sequence (Q99LR1 1-398): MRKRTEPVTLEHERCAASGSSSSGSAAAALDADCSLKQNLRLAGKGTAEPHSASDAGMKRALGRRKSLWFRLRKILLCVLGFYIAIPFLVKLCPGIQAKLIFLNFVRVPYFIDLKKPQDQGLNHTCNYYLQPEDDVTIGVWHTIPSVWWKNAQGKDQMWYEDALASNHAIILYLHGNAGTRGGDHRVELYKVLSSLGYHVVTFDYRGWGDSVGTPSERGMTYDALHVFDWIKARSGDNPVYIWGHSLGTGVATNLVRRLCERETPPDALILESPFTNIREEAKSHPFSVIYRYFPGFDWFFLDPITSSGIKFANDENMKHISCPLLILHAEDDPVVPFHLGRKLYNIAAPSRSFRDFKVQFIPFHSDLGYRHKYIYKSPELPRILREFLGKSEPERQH
Assay: not given
To be noted: 30 mg/kg, i.p., mice. It is filed as in vivo. The method, boiled down: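 Test compound was suspended in EtOH/PEG40 1:1 by bath sonication, then diluted with 9 volumes of DPBS (EtOH/PEG40/DPBS 1:1:18). Freshly prepared solution was given i.p. at 10 μL/g body weight. Mice were anesthetized with isoflurane and euthanized by cervical dislocation, and tissues were harvested. Tissue membrane proteomes were labeled with JJH350 (2 μM, 45 min, 37 °C), clicked to rhodamine azide and read by in-gel fluorescence.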
Regarding `COc1ccc(N2CCN(C(=O)ON3C(=O)C4CN(C(=O)c5ccc(Oc6ccccc6)cc5)CCN4C3=O)CC2)cc1` (stereo not shown) [JJH329, 1,3-Dioxo-7-(4-phenoxybenzoyl)hexahydroimidazo[1,5-a]pyrazine-2(3H)-yl 4-(4-methoxyphenyl)piperazine-1-carboxylate], the “in vivo inhibition of ABHD12” value was “only marginal inhibition of ABHD12”.

The target of a further experiment is T2, ABHD12 (Homo sapiens, UniProt Q8N2K0).
T2 sequence (Q8N2K0 1-398): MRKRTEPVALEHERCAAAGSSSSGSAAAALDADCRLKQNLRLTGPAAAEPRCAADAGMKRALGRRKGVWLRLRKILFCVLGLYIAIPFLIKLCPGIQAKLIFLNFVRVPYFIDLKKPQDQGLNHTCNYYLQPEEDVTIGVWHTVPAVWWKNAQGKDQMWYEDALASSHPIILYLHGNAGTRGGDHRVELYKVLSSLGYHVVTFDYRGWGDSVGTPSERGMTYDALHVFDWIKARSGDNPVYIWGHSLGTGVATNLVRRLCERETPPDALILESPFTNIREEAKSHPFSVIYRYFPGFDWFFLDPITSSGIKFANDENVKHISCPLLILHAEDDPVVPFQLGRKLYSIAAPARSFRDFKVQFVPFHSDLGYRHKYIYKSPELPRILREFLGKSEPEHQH
The experiment in a line: lyso-PS hydrolysis. It is filed as biochemical. Particulars: 17:1 lyso-PS 100 μM. The method, boiled down:
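Test compound preincubated 20 min at room temperature with ABHD12-overexpressing HEK293T membrane (0.25 mg/mL) in DPBS. 17:1 lyso-PS added (100 μM final) and run 30 min at 37 °C. Quench: 2:1 CHCl3/MeOH containing 1 nmol 15:0 FFA internal standard. Organic phase analysed by LC-MS, ESI negative mode, SIM at m/z 267.20 (17:1 FFA product) and 241.20 (15:0 FFA).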
Consider `Cc1cnc(N2CCN(NC(=S)Nc3cccnc3)CC2)c(Cl)c1` [DO127], for which the “ABHD12 inhibitory activity, lyso-PS substrate assay” value was “did not show any ABHD12 inhibitory activity”.

The test system of a further experiment is serine hydrolases. Nature of the experiment: selectivity by gel-based ABPP with FP-Rh in mouse brain proteome. It is filed as biochemical. Particulars: FP-Rh probe. The method, boiled down: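 Mouse brain homogenised in DPBS and cleared at 1,400 × g. Membranes pelleted at 16,000 × g (45 min, 4 °C) and resuspended in DPBS; used at 1 mg/mL. Test compound pretreatment: (thio)ureas 20 min at room temperature, NHH-carbamates 45 min at 37 °C. FP-Rh labelling (1 μM final) 45 min at 37 °C. Readout: 10% SDS-PAGE, in-gel fluorescence, band intensities quantified.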
As to `COc1ccc(N2CCN(C(=O)ON3C(=O)C4CN(C(=O)c5ccc(Oc6ccccc6)cc5)CCN4C3=O)CC2)cc1` (stereo not shown) [JJH329, 1,3-Dioxo-7-(4-phenoxybenzoyl)hexahydroimidazo[1,5-a]pyrazine-2(3H)-yl 4-(4-methoxyphenyl)piperazine-1-carboxylate], the “selectivity / off-targets among serine hydrolases” value was “ABHD6 was observed as the only off-target”.

Another experiment deals with T2, ABHD12.
Assay: not given
It is filed as biochemical. To be noted: FP-Rh probe 1 μM.
For `FC(F)(F)c1cnc(N2CCC(NC(=S)Nc3cccnc3)CC2)c(Cl)c1` [DO130], the “time-dependent inhibition of ABHD12” value is recorded as “did not show time-dependent inhibition of ABHD12”.

The target in another experiment is T1, ABHD12. Nature of the experiment: gel-based ABPP of mouse brain membrane proteome using the JJH350 probe. To be noted: JJH350 probe; SAR statements. It is filed as biochemical. Put shortly:
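Mouse brain was dounce-homogenized in DPBS, cleared at 1,400 × g (3 min, 4 °C) and spun at 16,000 × g (45 min, 4 °C); the membrane pellet was washed and resuspended. Proteome (1 mg/mL) was pretreated with test compound (20 min rt for (thio)ureas; 45 min 37 °C for carbamates), then labeled with JJH350 (2 μM final, 45 min, 37 °C).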
Turning to `FC(F)(F)Oc1ccc(Oc2ccnc(N3CCC[C@H](NC(=S)Nc4cccnc4)C3)c2Cl)c(Cl)c1` [(S)-DO271], the “ABHD12 inhibitory activity, gel-based ABPP” value was “less active than (R)-DO271”.

In the case of `Cc1cnc(N2CCN(NC(=S)Nc3cccnc3)CC2)c(Cl)c1` [DO127], the “ABHD12 inhibitory activity, gel-based ABPP” value was “did not show any ABHD12 inhibitory activity”.

Take `Cc1cnc(N2CCC(NC(=S)Nc3cccnc3)CC2)c(Cl)c1` [DO129, N-3-Pyridyl-N’-[1-{3-chloro-5-(methyl)pyridin-2-yl}piperidin-4-yl]thiourea]: the “ABHD12 inhibitory activity, gel-based ABPP” value is “exhibited ABHD12 inhibitory activity”.

In the case of `FC(F)(F)c1cnc(N2CCC(NC(=S)Nc3cccnc3)CC2)c(Cl)c1` [DO130], the “ABHD12 inhibitory activity, gel-based ABPP” value is recorded as “ABHD12 inhibitory activity as commercial AW01275”.

Take `O=C(Nc1cccnc1)NC1CCN(c2ncc(C(F)(F)F)cc2Cl)CC1` [compound 8]: the “ABHD12 inhibitory activity, gel-based ABPP” value is recorded as “substantial loss in activity”.

As to `COc1ccc(NC(=S)NC2CCN(c3ncc(C(F)(F)F)cc3Cl)CC2)cn1` [compound 9, N-{6-(methoxy)Pyridin-3-yl}-N’-[1-{3-chloro-5-(trifluoromethyl)pyridin-2-yl}piperidin-4-yl]thiourea], the “ABHD12 inhibitory activity, gel-based ABPP” value is recorded as “diminished potency towards ABHD12”.

Consider `FC(F)(F)c1cnc(N2CCC(NC(=S)Nc3cnc4ccccc4c3)CC2)c(Cl)c1` [compound 10], for which the “ABHD12 inhibitory activity, gel-based ABPP” value is reported as “diminished potency towards ABHD12”.

In the case of `FC(F)(F)c1cnc(N2CCC(NC(=S)N3CCCc4ccccc43)CC2)c(Cl)c1` [compound 11], the “ABHD12 inhibitory activity, gel-based ABPP” value is “diminished potency towards ABHD12”.

Take `FC(F)(F)c1cnc(N2CCC(NC(=S)Nc3ccccc3)CC2)c(Cl)c1` [compound 12]: the “ABHD12 inhibitory activity, gel-based ABPP” value is given as “retained some ABHD12 inhibitory activity, albeit slightly lower than that of DO130”.

For `FC(F)(F)c1cnc(N2CCCC(NC(=S)Nc3cccnc3)C2)c(Cl)c1` (stereo not shown) [compound 13, N-3-Pyridyl-N’-[1-{3-chloro-5-(trifluoromethyl)pyridin-2-yl}piperidin-3-yl]thiourea], the “ABHD12 inhibitory activity, gel-based ABPP” value is given as “abolished ABHD12 inhibitory activity; also recorded: dramatically reduced ABHD12 inhibitory activity”.

Turning to `FC(F)(F)c1cnc(N2CCC(NC(=S)Nc3cccnc3)C2)c(Cl)c1` (stereo not shown) [compound 14], the “ABHD12 inhibitory activity, gel-based ABPP” value is “near-complete loss”.

As for `FC(F)(F)c1cnc(N2CCCC(NC(=S)Nc3cccnc3)CC2)c(Cl)c1` (stereo not shown) [compound 15], the “ABHD12 inhibitory activity, gel-based ABPP” value is given as “substantial reductions”.

For the compound `CN(C(=S)Nc1cccnc1)C1CCN(c2ncc(C(F)(F)F)cc2Cl)CC1` [compound 20], the “ABHD12 inhibitory activity, gel-based ABPP” value was “weakened ABHD12 activity”.

As to `FC(F)(F)c1cnc(N2C3CCC2CC(NC(=S)Nc2cccnc2)C3)c(Cl)c1` (stereo not shown) [compound 21], the “ABHD12 inhibitory activity, gel-based ABPP” value is listed as “impaired ABHD12 activity relative to DO130”.

With `S=C(Nc1cccnc1)NC1CCN(c2ncccc2Cl)CC1` [compound 22], the “ABHD12 inhibitory activity, gel-based ABPP” value was “abolished ABHD12 activity up to 5 μM”.

As to `FC(F)(F)c1ccc(N2CCC(NC(=S)Nc3cccnc3)CC2)nc1` [compound 23], the “ABHD12 inhibitory activity, gel-based ABPP” value is given as “only a small loss in potency”.

As to `FC(F)(F)c1ccnc(N2CCC(NC(=S)Nc3cccnc3)CC2)c1` [compound 24], the “ABHD12 inhibitory activity, gel-based ABPP” value is given as “first sub-micromolar inhibitors in this series”.

In the case of `FC(F)(F)c1cccc(N2CCC(NC(=S)Nc3cccnc3)CC2)n1` [compound 26], the “ABHD12 inhibitory activity, gel-based ABPP” value is listed as “first sub-micromolar inhibitors in this series”.

Regarding `COc1ccnc(N2CCC(NC(=S)Nc3cccnc3)CC2)c1` [compound 31], the “ABHD12 inhibitory activity, gel-based ABPP” value is “even more deleterious effect”.

With `Fc1ccc(Oc2ccnc(N3CCC(NC(=S)Nc4cccnc4)CC3)c2)cc1` [compound 37], the “ABHD12 inhibitory activity, gel-based ABPP” value is given as “increased potency”.

On to `FC(F)(F)Oc1ccc(Oc2ccnc(N3CCC(NC(=S)Nc4cccnc4)CC3)c2)cc1` [compound 38], for which the “ABHD12 inhibitory activity, gel-based ABPP” value is on record as “increased potency”.

In the case of `Cc1c(Oc2ccc(OC(F)(F)F)cc2)ccnc1N1CCC(NC(=S)Nc2cccnc2)CC1` [compound 40, N-3-Pyridyl-N’-(1-[3-methyl-4-{4-(trifluoromethoxy)phenoxy}pyridine-2-yl]piperidin-4-yl)thiourea], the “ABHD12 inhibitory activity, gel-based ABPP” value is “did not alter potency”.

`N#Cc1c(Oc2ccc(OC(F)(F)F)cc2)ccnc1N1CCC(NC(=S)Nc2cccnc2)CC1` [compound 41]: the “ABHD12 inhibitory activity, gel-based ABPP” value was “reduced ABHD12 inhibitory activity”.

Consider `FC(F)(F)Oc1ccc(Oc2ccnc(N3CCC(NC(=S)Nc4cccnc4)CC3)c2C(F)(F)F)cc1` [compound 42], for which the “ABHD12 inhibitory activity, gel-based ABPP” value is recorded as “reduced ABHD12 inhibitory activity”.

The experiment is the same for the next values; noted with them: compared to 28 or 38.
Regarding `FC(F)(F)Oc1ccc(Oc2ccnc(N3CCC(NC(=S)Nc4cccnc4)CC3)c2Cl)cc1` [compound 39], the “increase in ABHD12 inhibitory activity” value is greater than 10 fold.

Staying with this experiment, now noted: compared to DO264.
Consider `FC(F)(F)Oc1ccc(Oc2ccnc(N3CCCC(NC(=S)Nc4cccnc4)C3)c2Cl)c(Cl)c1` (racemic) [(S,R)-DO271], for which the “reduction in potency for ABHD12 inhibition” value is ~ 10,000 fold.

The experiment is the same for the next values; noted with them: relative to 39.
Turning to `FC(F)(F)Oc1cccc(Oc2ccnc(N3CCC(NC(=S)Nc4cccnc4)CC3)c2Cl)c1` [compound 43], the “lower potency of regioisomers” value is given as 3–4 fold.

With `FC(F)(F)Oc1ccccc1Oc1ccnc(N2CCC(NC(=S)Nc3cccnc3)CC2)c1Cl` [compound 44], the “lower potency of regioisomers” value is 3–4 fold.

Still in this experiment, the particulars now being: relative to the 4-CF3 analogue.
As to `S=C(Nc1cccnc1)NC1CCN(c2cc(Cl)ccn2)CC1` [compound 30], the “decrease in ABHD12 inhibitory activity on substituting the 4-CF3 group” value is recorded as ~ 3 fold.

The target of the next experiment is T1, ABHD12. The experiment in a line: gel-based competitive ABPP using the FP-Rh probe, mouse brain membrane proteome. Particulars: up to 10 μM. It is filed as biochemical. The method, boiled down:
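Mouse brain membrane fraction was prepared by dounce homogenization in DPBS, a 1,400 × g clearing spin, and a 16,000 × g spin (45 min, 4 °C). Proteome (1 mg/mL) was pretreated with test compound (20 min rt for (thio)ureas; 45 min 37 °C for carbamates), then labeled with FP-Rh (1 μM final, 45 min, 37 °C). Samples were quenched in SDS loading buffer, separated by SDS-PAGE and read by in-gel fluorescence.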
For the compound `COc1ccc(N2CCN(C(=O)ON3C(=O)C4CN(Cc5ccc(Oc6ccccc6)cc5)CCN4C3=O)CC2)cc1` (stereo not shown) [ABC34], the “ABHD12 activity” value is listed as “negligible ABHD12 activity up to 10 μM”.
